Source: ChEMBL document CHEMBL4020842, “Discovery of N1-(4-((7-Cyclopentyl-6-(dimethylcarbamoyl)-7 H-pyrrolo[2,3- d]pyrimidin-2-yl)amino)phenyl)- N8-hydroxyoctanediamide as a Novel Inhibitor Targeting Cyclin-dependent Kinase 4/9 (CDK4/9) and Histone Deacetlyase1 (HDAC1) against Malignant Cancer” (J Med Chem, 2018)
≈ marks a conversion by molar mass, not a printed value. Calls of active or inactive are those of the source. The calls are words filed in the database; no cut-off is given here.

Tests used:
CDK4/CDK9 (Homo sapiens) = CDK4/CDK9 (Homo sapiens) (UniProt P11802+P50750); assay: Inhibition of CDK4/CDK9 in human A549 cells assessed as reduction in Rb phosphorylation at Ser807/811 residues at 1 uM after 48 hrs by Western blot method; assay type: cell-based
[1] = Lipophilicity, log D of the compound at pH 7.4 by HPLC based shake flask method; assay type: physicochemical; details: buffer
4T1 [2] = assay: Antitumor activity against mouse Fluc-labeled 4T1 cells implanted in Balb/c mouse assessed as reduction in tumor weight at 90 mg/kg, ip administered daily for 18 days measured after 8 to 25 days; assay type: functional, organism-based
Outline: (§1)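 Luciferase (Fluc) reporter introduced into 4T1 cells by lentiviral transduction. Cells implanted orthotopically into mammary fat pads of female BALB/c mice aged 6–8 weeks. Once tumours averaged 100 mm3, dosing was daily by IP injection. Bioluminescence imaging was done at days 8 and 25 to reflect viable tumour cell number. Tumour weight was recorded at study end.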

MDA-MB-231 [3] = assay: Induction of apoptosis in human MDA-MB-231 cells assessed as necrotic cells at 1 uM after 48 hrs by annexin V-FITC/propidium iodide staining based flow cytometry (reference value: […]); assay type: functional
[4] = target: Aurora kinase B/Inner centromere protein (Homo sapiens, UniProt Q96GD4); assay: Inhibition of recombinant human full length C-terminal His6-tagged Aurora B//N-terminal GST-tagged INCENP (821-end residues) expressed in baculovirus infected sf21 cells using AKRRRLSSLRA substrate in presence of [gamma33P]ATP after 10 mins by scintillation counting method
T47D [5] = assay: Induction of apoptosis in human T47D cells after 48 hrs by Hoechst 33342 staining based assay; assay type: functional, cell-based
Outline: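 T47D cultures were incubated with test agent for 48h, then stained with Hoechst 33342. Apoptotic bodies were examined by imaging and compared with untreated cells.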

T47D [6] = assay: Induction of apoptosis in human T47D cells assessed as early apoptotic cells at 5 uM after 48 hrs by annexin V-FITC/propidium iodide staining based flow cytometry (reference value: 7.7%); assay type: functional
A549 [7] = assay: Induction of apoptosis in human A549 cells assessed as early apoptotic cells at 10 uM after 48 hrs by annexin V-FITC/propidium iodide staining based flow cytometry (reference value: 0.41%); assay type: functional
MDA-MB-231 [8] = assay: Induction of apoptosis in human MDA-MB-231 cells assessed as late apoptotic cells at 10 uM after 48 hrs by annexin V-FITC/propidium iodide staining based flow cytometry (reference value: 1.53%); assay type: functional
Hep 3B2 [9] = assay: Downregulation of Cyclin-D1 protein expression in human Hep3B cells after 48 hrs by Western blot method; assay type: functional, cell-based
Outline: (§2)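 Treated cells were lysed and CDK4 and cyclin D1 protein levels were assessed by Western blot.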

T47D [10] = assay: Induction of apoptosis in human T47D cells assessed as necrotic cells at 1 uM after 48 hrs by annexin V-FITC/propidium iodide staining based flow cytometry (reference value: 0.8%); assay type: functional
A549 [11] = assay: Induction of apoptosis in human A549 cells assessed as necrotic cells at 5 uM after 48 hrs by annexin V-FITC/propidium iodide staining based flow cytometry (reference value: […]%); assay type: functional
A549 [12] = assay: Induction of apoptosis in human A549 cells assessed as reduction in Bcl2 protein expression after 48 hrs by Western blot method; assay type: functional, cell-based
Outline: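 Cells were treated with or without compound and control for 48 h, then lysed. Bcl-2 and cleaved caspase 3 were assessed by Western blot.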

4T1 [13] = assay: Antitumor activity against mouse Fluc-labeled 4T1 cells implanted in Balb/c mouse assessed as reduction in tumor weight at 130 mg/kg, ip administered daily for 18 days measured after 8 to 25 days; assay type: functional, organism-based; outline: as §1
[14] = Aqueous solubility in water at 1 mg using methanesulfonic acid formulation sonicated for 24 hrs and incubated under unstirred condition for 24 hrs by HPLC method; assay type: physicochemical
Hep 3B2 [15] = assay: Cell cycle arrest in human Hep3B cells assessed as accumulation at G2 phase at 2.5 to 10 uM after 24 hrs by propidium iodide staining based flow cytometry; assay type: functional
Outline: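 Cells were exposed for 24 h to a range of concentrations (625 nM, 2.5 and 10 µM), with DMSO vehicle as control. They were then stained with propidium iodide and analysed by flow cytometry to obtain the percentages of cells in G0/G1, S and G2 phases.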

CDK4/Cyclin D3 = CDK4/Cyclin D3 (Homo sapiens, UniProt P11802); assay: Inhibition of recombinant human full length N-terminal GST-tagged CDK4/Cyclin-D3 co-expressed in baculovirus infected sf21 cells using Rb substrate in presence of [gamma33P]ATP after 10 mins by scintillation counting method
MDA-MB-468 = assay: Cytotoxicity against human MDA-MB-468 cells assessed as reduction in cell viability after 72 hrs by CCK8 assay; assay type: functional, cell-based; details: MDA-MB-468, 72 h
A549 [16] = assay: Cytotoxicity against human A549 cells assessed as reduction in cell viability after 72 hrs by CCK8 assay; assay type: functional, cell-based; details: A549, 72 h
T47D [17] = assay: Induction of apoptosis in human T47D cells assessed as early apoptotic cells at 10 uM after 48 hrs by annexin V-FITC/propidium iodide staining based flow cytometry (reference value: 7.7%); assay type: functional
4T1 [18] = assay: Antitumor activity against mouse Fluc-labeled 4T1 cells implanted in Balb/c mouse assessed as tumor growth inhibition at 130 mg/kg, po administered daily via gavage for 18 days by bioluminescence assay relative to control; assay type: functional; details: 4T1, po, 432 h, read-out: TGI
T47D [19] = assay: Downregulation of Cyclin-D1 protein expression in human T47D cells after 48 hrs by Western blot method; assay type: functional, cell-based; outline: as §2
MDA-MB-231 [20] = assay: Induction of apoptosis in human MDA-MB-231 cells assessed as late apoptotic cells at 1 uM after 48 hrs by annexin V-FITC/propidium iodide staining based flow cytometry (reference value: 1.53%); assay type: functional
Histone deacetylase 1 = Histone deacetylase 1 (Homo sapiens, UniProt Q13547); assay: Inhibition of HDAC1 in human A549 cells assessed as increase in acetylated-histone H3 level at 1 to 5 uM after 48 hrs by Western blot method; assay type: cell-based
T47D [21] = assay: Induction of apoptosis in human T47D cells assessed as necrotic cells at 10 uM after 48 hrs by annexin V-FITC/propidium iodide staining based flow cytometry (reference value: 0.8%); assay type: functional
NCI-H460 = assay: Induction of apoptosis in human NCI-H460 cells assessed as early apoptotic cells at 1 uM after 48 hrs by annexin V-FITC/propidium iodide staining based flow cytometry (reference value: 0.11%); assay type: functional
MDA-MB-231 [22] = assay: Induction of apoptosis in human MDA-MB-231 cells assessed as early apoptotic cells at 1 uM after 48 hrs by annexin V-FITC/propidium iodide staining based flow cytometry (reference value: 0.4%); assay type: functional
HepG2 = assay: Induction of apoptosis in human HepG2 cells assessed as live cells at 10 uM after 48 hrs by annexin V-FITC/propidium iodide staining based flow cytometry (reference value: 96.7%); assay type: functional
MDA-MB-231 [23] = assay: Downregulation of CDK4 protein expression in human MDA-MB-231 cells after 48 hrs by Western blot method; assay type: functional, cell-based; outline: as §2
MDA-MB-231 [24] = assay: Induction of apoptosis in human MDA-MB-231 cells assessed as early apoptotic cells at 5 uM after 48 hrs by annexin V-FITC/propidium iodide staining based flow cytometry (reference value: 0.4%); assay type: functional

CDK4/CDK9 (Homo sapiens), sequence (P11802 whole entry, looked up): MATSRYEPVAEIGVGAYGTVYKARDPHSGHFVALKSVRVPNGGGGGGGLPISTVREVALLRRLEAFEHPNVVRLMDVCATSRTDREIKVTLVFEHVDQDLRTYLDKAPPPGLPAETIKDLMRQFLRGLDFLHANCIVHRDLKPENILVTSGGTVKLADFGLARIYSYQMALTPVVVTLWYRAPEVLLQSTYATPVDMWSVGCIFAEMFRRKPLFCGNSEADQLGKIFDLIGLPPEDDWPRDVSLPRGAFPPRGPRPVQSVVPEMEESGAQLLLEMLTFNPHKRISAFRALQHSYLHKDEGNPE
CDK4/CDK9 (Homo sapiens), sequence (P50750 whole entry, looked up): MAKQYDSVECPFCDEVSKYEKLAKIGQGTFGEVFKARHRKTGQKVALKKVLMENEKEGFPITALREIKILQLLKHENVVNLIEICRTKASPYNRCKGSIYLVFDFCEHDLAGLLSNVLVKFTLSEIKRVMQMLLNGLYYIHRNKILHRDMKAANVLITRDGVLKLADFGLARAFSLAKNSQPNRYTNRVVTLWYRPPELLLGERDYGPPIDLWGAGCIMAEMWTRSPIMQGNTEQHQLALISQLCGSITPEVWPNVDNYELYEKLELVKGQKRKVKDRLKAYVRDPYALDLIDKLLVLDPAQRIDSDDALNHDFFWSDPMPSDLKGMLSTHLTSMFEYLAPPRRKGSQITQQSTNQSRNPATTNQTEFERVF
CDK4/Cyclin D3, sequence (P11802 whole entry): as the sequence (P11802 whole entry, looked up) above
CDK4/Cyclin D3, sequence (P30281 whole entry, further chain): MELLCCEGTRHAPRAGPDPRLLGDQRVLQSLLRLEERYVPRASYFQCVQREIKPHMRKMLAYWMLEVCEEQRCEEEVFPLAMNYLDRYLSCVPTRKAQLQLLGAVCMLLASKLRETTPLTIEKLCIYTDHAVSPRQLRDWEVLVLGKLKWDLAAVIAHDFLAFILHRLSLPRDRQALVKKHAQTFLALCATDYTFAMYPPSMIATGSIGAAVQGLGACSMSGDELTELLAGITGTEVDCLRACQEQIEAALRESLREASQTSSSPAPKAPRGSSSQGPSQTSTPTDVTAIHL
Histone deacetylase 1, sequence (Q13547 whole entry): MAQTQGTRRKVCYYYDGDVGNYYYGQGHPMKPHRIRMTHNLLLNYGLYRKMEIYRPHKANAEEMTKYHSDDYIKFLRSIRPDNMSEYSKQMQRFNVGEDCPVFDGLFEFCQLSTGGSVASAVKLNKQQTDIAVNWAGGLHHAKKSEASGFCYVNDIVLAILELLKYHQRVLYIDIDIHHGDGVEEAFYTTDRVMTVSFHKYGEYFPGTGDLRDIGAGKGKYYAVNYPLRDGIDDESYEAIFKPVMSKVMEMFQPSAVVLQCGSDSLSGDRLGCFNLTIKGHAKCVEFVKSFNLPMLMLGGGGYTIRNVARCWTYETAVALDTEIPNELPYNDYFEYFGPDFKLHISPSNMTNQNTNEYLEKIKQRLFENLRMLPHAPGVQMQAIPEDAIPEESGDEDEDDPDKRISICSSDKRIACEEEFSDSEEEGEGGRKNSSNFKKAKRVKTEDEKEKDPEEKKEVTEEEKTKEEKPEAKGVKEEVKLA
Aurora kinase B/Inner centromere protein, sequence (Q96GD4 whole entry): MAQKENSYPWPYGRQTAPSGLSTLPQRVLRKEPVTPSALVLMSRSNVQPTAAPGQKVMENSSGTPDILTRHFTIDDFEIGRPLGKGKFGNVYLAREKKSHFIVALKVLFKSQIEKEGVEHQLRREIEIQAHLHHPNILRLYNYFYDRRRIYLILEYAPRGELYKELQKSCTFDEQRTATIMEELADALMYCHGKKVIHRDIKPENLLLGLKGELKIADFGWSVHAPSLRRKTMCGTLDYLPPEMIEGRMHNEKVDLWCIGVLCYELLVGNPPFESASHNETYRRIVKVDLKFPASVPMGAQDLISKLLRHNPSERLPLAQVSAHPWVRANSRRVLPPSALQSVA
Aurora kinase B/Inner centromere protein, sequence (Q9NQS7 whole entry, further chain): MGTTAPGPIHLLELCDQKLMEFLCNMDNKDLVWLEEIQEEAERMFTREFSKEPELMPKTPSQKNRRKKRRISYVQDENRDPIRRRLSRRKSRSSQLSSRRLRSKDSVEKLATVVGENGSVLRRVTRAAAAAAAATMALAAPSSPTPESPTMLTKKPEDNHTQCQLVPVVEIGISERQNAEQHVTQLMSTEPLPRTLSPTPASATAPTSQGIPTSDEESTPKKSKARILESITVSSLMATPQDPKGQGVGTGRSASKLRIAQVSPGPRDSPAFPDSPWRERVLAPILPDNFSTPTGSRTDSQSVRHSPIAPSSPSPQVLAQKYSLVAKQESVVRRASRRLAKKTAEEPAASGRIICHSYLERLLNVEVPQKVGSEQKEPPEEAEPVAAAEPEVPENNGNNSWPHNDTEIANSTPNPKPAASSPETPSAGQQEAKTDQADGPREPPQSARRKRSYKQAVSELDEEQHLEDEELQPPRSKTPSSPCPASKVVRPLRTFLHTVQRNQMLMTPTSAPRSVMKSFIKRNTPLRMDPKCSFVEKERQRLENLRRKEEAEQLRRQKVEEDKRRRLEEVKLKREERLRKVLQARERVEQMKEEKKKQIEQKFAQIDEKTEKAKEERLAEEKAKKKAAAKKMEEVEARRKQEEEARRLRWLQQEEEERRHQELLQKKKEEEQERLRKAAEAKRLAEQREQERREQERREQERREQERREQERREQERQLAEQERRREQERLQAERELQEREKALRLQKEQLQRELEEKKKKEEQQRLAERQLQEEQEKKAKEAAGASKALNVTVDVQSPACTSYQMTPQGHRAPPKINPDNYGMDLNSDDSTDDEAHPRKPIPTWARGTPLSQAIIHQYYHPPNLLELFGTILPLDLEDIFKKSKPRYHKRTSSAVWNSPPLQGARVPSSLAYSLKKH

- inhibition (CDK4/CDK9 (Homo sapiens)): Active
- logD [1]: 2.02
- IC50 [4]: 0.019 µM
- solubility at 24 h [14]: 0.526 mg/mL (≈ 982 µM)
- IC50 (CDK4/Cyclin D3): 0.0088 µM
- inhibition (Histone deacetylase 1): Active
Structure (SMILES): CN(C)C(=O)c1cc2cnc(Nc3ccc(NC(=O)CCCCCCC(=O)NO)cc3)nc2n1C1CCCC1
- Activity (4T1 [2]): Active
- Activity (MDA-MB-231 [3]): 1.65%
- Activity (T47D [5]): Active
- Activity (T47D [6]): 14.1%
- Activity (A549 [7]): 5.95%
- Activity (MDA-MB-231 [8]): 6.59%
- Activity (Hep 3B2 [9]): Dose-dependent effect
- Activity (T47D [10]): 6.7%
- Activity (A549 [11]): 4.16%
- Activity (A549 [12]): Active
- Activity (4T1 [13]): Active
- Activity (Hep 3B2 [15]): Active
- IC50 (MDA-MB-468): 1.82 µM
- IC50 (A549 [16]): 1.33 µM
- Activity (T47D [17]): 37.1%
- inhibition in vivo at 130 mg/kg (4T1 [18]): 79.3%
- Activity (T47D [19]): Dose-dependent effect
- Activity (MDA-MB-231 [20]): 1.97%
- Activity (T47D [21]): 2.62%
- Activity (NCI-H460): 0.28%
- Activity (MDA-MB-231 [22]): 0.78%
- Activity (HepG2): 73.3%
- Activity (MDA-MB-231 [23]): Dose-dependent effect
- Activity (MDA-MB-231 [24]): 2.57%
